Experimental data as given in paper PMC3516921 (ChemMedChem, 2012).
≈ marks a conversion by molar mass, not a printed value. Like-named read-outs stand apart in the source and are kept apart here.

Experiments:
[1] = molecular target: human cannabinoid CB2 receptors (Homo sapiens, UniProt P34972); assay: [35S]GTPγS binding assay on hCB2-CHO cell membranes; type: biochemical; details: for Functional effect on [35S]GTPγS binding: hCB2-CHO cell membranes
[2] = molecular target: human cannabinoid type 1 receptor (Homo sapiens, UniProt P21554); assay: CB1 receptor competitive binding assay with [3H]CP-55,940
[3] = molecular target: human cannabinoid type 2 receptor (Homo sapiens, UniProt P34972); assay: CB2 receptor competitive binding assay with [3H]CP-55,940; details: for S.I. (selectivity index for CB2, Ki(CB1)/Ki(CB2)): Ki(CB1)/Ki(CB2) ratio
[4] = Experimental logP determined by HPLC; type: physicochemical; details: RP-18 column; for chromatographic logP: reversed-phase HPLC; for logP Exp: HPLC, MeOH/H2O, extrapolated to zero organic solvent
CB2 receptor = CB2 receptor (Homo sapiens, UniProt P34972); assay: On-line screening on immobilized CB1/CB2-OT column; type: binding; details: 0.25 nM [3H]-Win-55,1212 marker, 10 nM compound
[5] = system: formalin-induced nocifensive behaviour; assay: Formalin test of acute peripheral and inflammatory pain; type: in vivo; details: mice; for Effect on 2nd phase of formalin-induced nocifensive behaviour: 3 mg/kg ip, 15 min before formalin; for Effect of AM630 pre-treatment on the antinociceptive effect of the compound: compound 3 mg/kg ip + AM630 1 mg/kg ip 5 min before
Method in brief: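 Mice (n = 8–10 per group, randomly assigned) received test compound ip (1 or 3 mg/kg) or vehicle 15 min before formalin (1.25% in saline, 30 μl, dorsal hind paw). Where used, AM630 (1 mg/kg ip) was given 5 min before compound. A blinded observer timed lifting, favouring, licking, shaking and flinching in 5-min bins over 0–10 min (early phase) and 20–60 min (late phase). Analysis was one-way ANOVA with Tukey-Kramer.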

human liver microsomes = assay: CYP-dependent in vitro metabolism in human liver microsomes; type: in vitro ADME
Kinetic solubility = type: physicochemical; details: water with 5% DMSO, 18 h incubation
[6] = read-out: CB1 Ki, mean ± SD, at least three experiments in duplicate
[7] = read-out: CB2 Ki, mean ± SD, at least three experiments in duplicate
[8] = mean ± SD, at least three experiments in duplicate

SMILES	S.I. (selectivity index for CB2, Ki(CB1)/Ki(CB2)) [3]	Ki [2, 6] [µM]	Ki [3, 7] [nM]	logP Exp [4]	other results
CCCCCCC(C)(C)c1ccc([C@@H]2C[C@H](O)CC[C@H]2CCCO)c(O)c1 [CP55940, (−)-cis-3-[2-hydroxy-4-(1,1-dimethylheptyl)phenyl]-trans-4-(3-hydroxypropyl)cyclohexanol, reference compound]					Emax [1]: 84.7%
CCCCCn1cc(-c2cn(C34CC5CC(CC(C5)C3)C4)nn2)c(=O)c2cc(-c3ccc(OC(C)C)cc3)ccc21 [Compound 5, 1-(Adamantan-1-yl)-4-[6-(4-(2-propyloxy)phenyl]-1,4-dihydro-4-oxo-1-pentylquinolin-3-yl]-1H-1,2,3-triazole]	> 6				Ki [2]: > 10 µM; Ki [3]: 1680 ± 24.5 nM; chromatographic logP [4]: 7.78
CCCCCn1cc(-c2nc(C34CC5CC(CC(C5)C3)C4)no2)c(=O)c2cc(-c3ccc(OC(C)C)cc3)ccc21 [Compound 7, 3-(Adamantan-1-yl)-5-[6-(4-(2-propyloxy)phenyl]-1,4-dihydro-4-oxo-1-pentylquinolin-3-yl]-1,2,4-oxadiadole]		> 10	> 10000	7.71	Displacement of marker ligand from OT column (CB2 receptor): very little displacement
CCCCCn1cc(-c2cn(C34CC5CC(CC(C5)C3)C4)nn2)c(=O)c2cc(Br)ccc21 [Compound 8, 1-(Adamantan-1-yl)-4-(6-bromo-1,4-dihydro-4-oxo-1-pentylquinolin-3-yl)-1H-1,2,3-triazole]					Ki [2]: > 10 µM; Ki [3]: 32.2 ± 1.2 nM; chromatographic logP [4]: 5.83
CCCCCn1cc(-c2nnc(C34CC5CC(CC(C5)C3)C4)o2)c(=O)c2cc(Br)ccc21 [Compound 9, 2-(Adamantan-1-yl)-5-(6-bromo-1,4-dihydro-4-oxo-1-pentylquinolin-3-yl)-1,3,4-oxadiadole]	> 40	> 10	250 ± 8.6	5.15	
CCCCCn1cc(-c2nc(C34CC5CC(CC(C5)C3)C4)no2)c(=O)c2cc(Br)ccc21 [Compound 10, 3-(Adamantan-1-yl)-5-(6-bromo-1,4-dihydro-4-oxo-1-pentylquinolin-3-yl)-1,2,4-oxadiadole]	76	0.208 ± 0.0055	2.7 ± 0.8	5.77	
CCCCCn1cc(-c2cn(C34CC5CC(CC(C5)C3)C4)nn2)c(=O)c2cc(-c3ccco3)ccc21 [Compound 11, 1-(Adamantan-1-yl)-4-[6-(furan-2-yl)-1,4-dihydro-4-oxo-1-pentylquinolin-3-yl]-1H-1,2,3-triazole]					Ki [2]: > 10 µM; chromatographic logP [4]: 5.18; Emax [1]: -52%; Functional effect on [35S]GTPγS binding [1]: inverse agonist effects; Effect on 2nd phase of formalin-induced nocifensive behaviour [5]: significant reduction; Effect of AM630 pre-treatment on the antinociceptive effect of the compound [5]: completely abolished; Vmax (formation rate) (human liver microsomes; 0.5 mg microsomal protein, 60 min incubation): 0.16±0.01 nmol x min^−1 × mg^1 protein; CYP isoforms involved in metabolism (inhibition study) (human liver microsomes; human liver microsomes): CYP3A4 is the major isoform involved, while CYP1A and CYP2A are only partially implicated; Metabolite identified (human liver microsomes; human liver microsomes, HPLC-MS): side chain hydroxylated derivative 32 as its only metabolite
CCCCCn1cc(-c2nnc(C34CC5CC(CC(C5)C3)C4)o2)c(=O)c2cc(-c3ccco3)ccc21 [Compound 12, 2-(Adamantan-1-yl)-5-[6-(furan-2-yl)-1,4-dihydro-4-oxo-1-pentylquinolin-3-yl]-1H-1,3,4-oxadiadole]	> 1543	> 10	6.5 ± 2.2	5.26	Solubility (Kinetic solubility): 128 µg/mL (≈ 265 µM); EC50 ([1]; [35S]GTPγS binding, 95% confidence limits in brackets): 57.6 nM; Functional effect on [35S]GTPγS binding [1]: inverse agonist effects; Emax ([1]; percentage change in [35S]GTPγS binding, 95% confidence limits in brackets): −46.6% (−52.5 and −40.6%); Effect on 2nd phase of formalin-induced nocifensive behaviour [5]: significant reduction; Effect of AM630 pre-treatment on the antinociceptive effect of the compound [5]: did not induce any change
CCCCCn1cc(-c2nc(C34CC5CC(CC(C5)C3)C4)no2)c(=O)c2cc(-c3ccco3)ccc21 [Compound 13, 3-(Adamantan-1-yl)-5-[6-(furan-2-yl)-1,4-dihydro-4-oxo-1-pentylquinolin-3-yl]-1H-1,2,4-oxadiadole]	82	0.033 ± 0.0006	0.4 ± 0.1	6.38	Solubility (Kinetic solubility): 7 µg/mL (≈ 14.5 µM)
CCCCCn1c(=O)c(-c2cn(C34CC5CC(CC(C5)C3)C4)nn2)cc2ccccc21 [Compound 15, 1-(Adamantan-1-yl)-4-(1-pentylquinolin-2(1H)-one)-1H-1,2,3-triazole]	29	0.3219 ± 0.0021	11.1 ± 3.6		
CCCCCOc1nc2ccccc2cc1-c1cn(C23CC4CC(CC(C4)C2)C3)nn1 [Compound 16, 1-(Adamantan-1-yl)-4-[2-(pentyloxy)quinoline]-1H-1,2,3-triazole]	271		12.6 ± 4.3		Ki ([2]; read-out: CB1 Ki): 3.415 ± 0.0098 µM
O=c1c(-c2cn(C34CC5CC(CC(C5)C3)C4)nn2)c[nH]c2ccc(-c3ccco3)cc12 [Compound 29, 3-(1-Adamantyl-1H-1,2,3-triazol-4-yl)-6-(furan-2-yl)quinolin-4(1H)-one]		> 10	> 10000		CB1 Ki [2, 8]: no affinity; CB2 Ki [3, 8]: no affinity
CC(O)CCCn1cc(-c2cn(C34CC5CC(CC(C5)C3)C4)nn2)c(=O)c2cc(-c3ccco3)ccc21 (stereo not shown) [Compound 32, 3-(1-Adamantyl-1H-1,2,3-triazol-4-yl)-6-(furan-2-yl)-1-(4-hydroxypentyl)quinolin-4(1H)-one]	> 52	> 10	190 ± 10		Loss of potency versus parent compound 11 ([3]; racemic form): 150 fold
